Rows were chosen to be rich in hits. Some 3.5% of all compounds tested hit in one or more screens of this group.
MrgX1 antag: blocks BAM8-22 activation of human MrgX1 receptor; Q96LB2; MRGX1-HEK293 calcium flux, Fluo-4, BAM8-22 antagonism; stronger effect = lower value; B-score at 10 µM; 310,000 tested, 1.3% active;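 active = calcium-response B-score plate-corrected more than 3 library SD below zero, starting fluorescence within 5 deviations, no agonist response on first addition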;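 note: peak minus trough fluorescence over baseline after final BAM8-22 challenge near maximal dose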
Target sequence (Q96LB2 whole entry, looked up): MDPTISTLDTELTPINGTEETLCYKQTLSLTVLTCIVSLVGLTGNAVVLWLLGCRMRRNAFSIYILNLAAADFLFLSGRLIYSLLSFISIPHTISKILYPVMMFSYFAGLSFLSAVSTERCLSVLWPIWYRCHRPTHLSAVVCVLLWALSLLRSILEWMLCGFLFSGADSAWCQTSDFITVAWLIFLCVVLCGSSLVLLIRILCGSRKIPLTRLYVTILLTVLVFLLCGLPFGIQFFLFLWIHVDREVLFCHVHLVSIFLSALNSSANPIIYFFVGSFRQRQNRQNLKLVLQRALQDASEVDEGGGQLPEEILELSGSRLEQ
MrgX1 agonist: human MrgX1 receptor agonism, primary screen. Q96LB2. MrgX1-HEK293 cells, Fluo-4 calcium fluorescence, agonist mode; stronger effect = higher value. B-score at 10 µM. 310,000 tested, 0.44% active;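 active = calcium response B-score plate-corrected fluorescence ratio at least 3 library SD, with starting fluorescence B-score inside 5 SD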
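Test system: HEK293 cells stably expressing human MrgX1 receptor; amount: 15,000 cells per well; doses: compound delivered in addition one of three; times: overnight plating before 1 h dye loading; detection: Fluo-4 NW calcium-flux fluorescence, kinetic read; read-out basis: B-scored fluorescence response ratio; controls: positive and negative controls per plate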
RGS4 pot: potentiators or activators of RGS4 | HEK293 M3R/inducible RGS4, carbachol calcium flux Fluo4; stronger effect = lower value | B-score at 10 µM | 310,000 tested, 0.92% active;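 active = B-score of the integrated calcium signal more than 4 SD below the library mean, with starting fluorescence not abnormally high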;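 note: negative B-score means reduced calcium response which marks RGS4 activation or potentiation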
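Assay system: Inducible-RGS4 HEK293 cells carrying M3 receptor | Schedule: Compound preincubation 20 min at room temperature before agonist | Signal: Kinetic calcium fluorescence imaging with Fluo4-AM dye, 2 µM | Read-out basis: B score from integrated fluorescence ratio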
RGS4 block: human RGS4 inhibition | HEK293 M3R/RGS4 inducible, Fluo-4 calcium flux; stronger effect = higher value; triggered by carbachol at its EC20 | 310,000 tested, 0.45% active | AID 463165 | P49798 | B-score at 10 µM;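 active = B-score, a plate-corrected calcium signal, over three deviations above library mean, with baseline fluorescence within five deviations of library mean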;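 note: RGS4 expression induced by doxycycline in cells with stable M3 receptor; B-score is computed from the integrated fluorescence ratio over baseline after carbachol; higher B-score means a larger calcium signal and so more RGS4 inhibition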
Target sequence (P49798 whole entry, looked up): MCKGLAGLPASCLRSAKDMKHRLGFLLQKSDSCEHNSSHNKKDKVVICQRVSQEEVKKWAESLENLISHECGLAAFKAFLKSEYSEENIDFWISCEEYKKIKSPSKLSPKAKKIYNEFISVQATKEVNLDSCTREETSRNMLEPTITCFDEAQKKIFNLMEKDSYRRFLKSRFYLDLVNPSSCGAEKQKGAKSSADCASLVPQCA
MrgX1 PAM: human MrgX1 positive allosteric modulation, primary screen; MrgX1-HEK293, Fluo-4 calcium flux, FDSS; stronger effect = higher value; AID 588675; B-score at 10 µM; 310,000 tested, 0.63% active; Q96LB2;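 active = plate-corrected calcium response at least 3 library SD above typical, normal starting fluorescence, not activating the receptor alone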;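 note: compound read alongside a low EC10 to EC30 dose of BAM8-22 agonist; peak minus trough fluorescence over baseline measured at the second addition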
The depositor's hits bear a star.

Screening CCOCCOC(=O)C(C)Oc1ccc(Oc2ncc(Cl)cc2Cl)cc1 (configuration not stated) returned MrgX1 antag inactive, MrgX1 agonist inactive, RGS4 pot inactive, RGS4 block inactive and MrgX1 PAM inactive.
For O=C(CSCc1cnn(-c2ccccc2)c1-n1cccc1)NCc1ccc2c(c1)OCO2 the results were RGS4 pot -7.31* and RGS4 block inactive.
Cc1cccc(N(CC(O)CON=C2c3ccccc3-c3ccccc32)S(C)(=O)=O)c1 (configuration not stated) was read as MrgX1 antag -4.95*, MrgX1 agonist inactive, RGS4 pot inactive, RGS4 block inactive and MrgX1 PAM inactive.
Screening CN(C)c1ccc(CNC2CC(C)(C)NC(C)(C)C2)cc1 returned MrgX1 antag inactive, MrgX1 agonist inactive, RGS4 pot inactive, RGS4 block inactive and MrgX1 PAM inactive.
Screening Oc1ccc(N=Nc2cccc(Cl)c2)cc1C=Nc1ccc(N2CCOCC2)cc1 returned RGS4 pot inactive and RGS4 block 8.7*.
For CCOC(=O)c1cnc2c(Cl)cccc2c1NCCN(C)C the results were MrgX1 antag inactive, MrgX1 agonist inactive, RGS4 pot inactive, RGS4 block inactive and MrgX1 PAM inactive.
For CC(C)C(=O)O/N=C(\N)c1ccc(Oc2ccc(Cl)cc2)c([N+](=O)[O-])c1 the results were MrgX1 antag inactive, MrgX1 agonist inactive, RGS4 pot -8.6*, RGS4 block inactive and MrgX1 PAM inactive.
For COc1ccccc1N1C(=S)NC2CS(=O)(=O)CC21 (configuration not stated) the results were MrgX1 antag inactive, MrgX1 agonist inactive, RGS4 pot inactive, RGS4 block inactive and MrgX1 PAM inactive.
N#C/C(=C\c1ccc(OCc2ccc(Br)cc2)cc1)C(=O)Nc1cccc(C(=O)O)c1 was read as MrgX1 antag inactive, MrgX1 agonist inactive, RGS4 pot inactive, RGS4 block inactive and MrgX1 PAM inactive.
CCOc1ccc(/C=C2/SC(=O)NC2=S)cc1 was read as MrgX1 antag inactive, MrgX1 agonist 32.2*, RGS4 pot inactive, RGS4 block inactive and MrgX1 PAM inactive.
Screening CCCCN(CC)S(=O)(=O)c1ccc(C(=O)N(CCCN(C)C)c2nc3cc(C)cc(C)c3s2)cc1 returned MrgX1 antag inactive, MrgX1 agonist inactive, RGS4 pot -8.05*, RGS4 block inactive and MrgX1 PAM inactive.
Screening COc1ccccc1NC(=O)CCCC(=O)OCC(F)(F)C(F)F returned MrgX1 antag -6.18*, MrgX1 agonist inactive, RGS4 pot inactive, RGS4 block inactive and MrgX1 PAM inactive.
Screening CCOC(=O)c1c(NC(=O)CSc2ncccn2)sc(C(=O)NC)c1C returned MrgX1 antag inactive, MrgX1 agonist inactive, RGS4 pot inactive, RGS4 block inactive and MrgX1 PAM inactive.
For Cc1ccc2c(c1)[C@H]1[C@H](CO2)[C@H](c2ccccc2)[C@]2(C)C(=O)Nc3cc(Cl)ccc3C(=O)N12 the results were MrgX1 antag inactive, MrgX1 agonist inactive and MrgX1 PAM inactive.
Cc1cccc(OCC(=O)NC2CCCC2)c1 was read as MrgX1 antag inactive, MrgX1 agonist inactive, RGS4 pot inactive, RGS4 block inactive and MrgX1 PAM inactive.
For COc1cccc(CC2(CO)CCCN(CC3=Cc4cc(Cl)ccc4OC3)C2)c1 (configuration not stated) the results were MrgX1 antag inactive, MrgX1 agonist inactive, RGS4 pot inactive, RGS4 block inactive and MrgX1 PAM inactive.
Cc1ccsc1/C=c1\sc2ncnn2c1=O was read as MrgX1 antag inactive, MrgX1 agonist inactive, RGS4 pot inactive, RGS4 block inactive and MrgX1 PAM 6.58*.
Screening Oc1ccc(CCNc2ncnc3ccc(Cl)cc23)cc1 returned MrgX1 antag -5.57*, MrgX1 agonist inactive, RGS4 pot inactive, RGS4 block inactive and MrgX1 PAM inactive.
Screening O=C(COC(=O)c1cnccn1)c1ccc(-c2ccccc2)cc1 returned MrgX1 antag inactive, MrgX1 agonist inactive, RGS4 pot inactive, RGS4 block inactive and MrgX1 PAM inactive.
For CCOC(=O)c1c(NC(=O)COC(=O)CC(NC(C)=O)c2ccccc2)sc(C(=O)NC)c1C (configuration not stated) the results were MrgX1 antag -4.78*, MrgX1 agonist inactive, RGS4 pot inactive, RGS4 block inactive and MrgX1 PAM inactive.
For CCn1c(C)cc(/C=C2/SC(=S)N(CC(=O)O)C2=O)c1C the results were MrgX1 antag inactive, MrgX1 agonist inactive, RGS4 pot inactive, RGS4 block inactive and MrgX1 PAM 17.1*.
CCCCn1c(N)c(N(CCOC)C(=O)c2cccc(N3C(=O)c4ccccc4C3=O)c2)c(=O)[nH]c1=O was read as MrgX1 antag inactive, MrgX1 agonist inactive, RGS4 pot inactive, RGS4 block inactive and MrgX1 PAM inactive.
For Cc1cccc(NC(=O)CNCC(=O)Nc2cccc(C)c2C)c1C the results were MrgX1 antag inactive, MrgX1 agonist inactive, RGS4 pot inactive, RGS4 block inactive and MrgX1 PAM inactive.
`COc1cc(C2C(C#N)=C(N)OC3=C2C(=O)CC(C)(C)C3)c([N+](=O)[O-])cc1OC` (configuration not stated) gave MrgX1 antag inactive, MrgX1 agonist 29.2*, RGS4 pot inactive, RGS4 block inactive and MrgX1 PAM inactive.
For CC(=O)N1CCN(c2ccc(NC(=O)C(C)Oc3ccc(Cl)cc3Cl)cc2)CC1 (configuration not stated) the results were MrgX1 antag -7.08*, MrgX1 agonist inactive, RGS4 pot inactive, RGS4 block inactive and MrgX1 PAM inactive.
For Cc1cc(C)c(NC(=O)COC(=O)C2CCN(c3ccc(C(F)(F)F)cn3)CC2)c(Cl)c1 the results were MrgX1 antag inactive, MrgX1 agonist inactive, RGS4 pot inactive, RGS4 block inactive and MrgX1 PAM inactive.
Screening Cc1[nH]c2ccccc2c1/C=N/NC(N)=S returned MrgX1 antag inactive, MrgX1 agonist inactive, RGS4 pot inactive, RGS4 block inactive and MrgX1 PAM inactive.
Screening O=C(c1ccc(Br)cc1)N(Cc1ccco1)C1CCS(=O)(=O)C1 (configuration not stated) returned MrgX1 antag inactive, MrgX1 agonist inactive, RGS4 pot inactive, RGS4 block inactive and MrgX1 PAM inactive.
For Cc1c(Br)c([N+](=O)[O-])nn1CC(=O)NCc1cccs1 the results were MrgX1 antag -4.8*, MrgX1 agonist inactive, RGS4 pot inactive, RGS4 block inactive and MrgX1 PAM inactive.
COc1ccc(CNC(=O)COc2ccc(S(=O)(=O)N3CCCCC3)cc2Cl)cc1 was read as MrgX1 antag inactive, MrgX1 agonist inactive, RGS4 pot -7.06*, RGS4 block inactive and MrgX1 PAM inactive.

Screens from PubChem.
